The list is not random: actives were taken first. Their share in the collection is about 3.7%.
procasp3 activ: activators of human procaspase-3 D3A mutant, primary screen, biochemical, absorbance, PC-3 D3A mutant, single concentration; recombinant procaspase-3 D3A, Ac-DEVD-pNA absorbance 405 nm; activation, % at 8.5 µM; actives 0.11% (n = 330,000); AID 463141, 2010;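 active = activation above the mean of all tested compounds plus 3 SD, cut at about 21% in these data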
Target sequence (P42574 whole entry D9A/D28A/D175A): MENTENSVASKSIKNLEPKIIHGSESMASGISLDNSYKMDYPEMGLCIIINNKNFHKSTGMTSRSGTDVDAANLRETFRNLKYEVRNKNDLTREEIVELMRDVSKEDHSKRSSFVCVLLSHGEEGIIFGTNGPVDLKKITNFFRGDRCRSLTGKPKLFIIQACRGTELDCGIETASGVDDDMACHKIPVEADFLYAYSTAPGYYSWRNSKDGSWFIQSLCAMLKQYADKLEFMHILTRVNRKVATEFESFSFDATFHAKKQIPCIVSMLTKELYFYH
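Test system: Procaspase-3 D3A mutant, all three cleavage aspartates alanine | Dosing: Single dose, 8.5 µM nominal compound, 0.8% DMSO | Schedule: 1 h preincubation, 2 h reaction | Technique: 405 nm absorbance of p-nitroaniline, reads at 0 and 120 min | Repeats: One well per compound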
aDG glyco act: activators of alpha-DG glycosylation, primary screen, uHTS, Pro5-aDG cells, AlphaScreen; alpha-DG glycosylation AlphaScreen (IIH6); 0% Pro5, 100% B10-LARGE cell signal; activation, % at 10 µM; actives 0.22% (n = 360,000); AID 624168, 2012;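 active = activation of at least 8% versus controls, or a plate z-score of at least 8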;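 note: Pro5 are CHO cells carrying HIG-tagged alpha-DG that lacks glycosylation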
procasp7 counter: procaspase-7 activators, primary screen, counter-screen for procaspase-3 activator project, biochemical, absorbance, HTS, human; Caspase-7 (Homo sapiens), P55210; recombinant procaspase-7, Ac-DEVD-pNA absorbance 405 nm; D23A/D198A/D206A triple mutant, cannot self-cleave; scale: DMSO 0, 5 µM enzyme 100; activation, % at 8.5 µM; actives 0.093% (n = 330,000); AID 463210, 2010;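 active = percent activation above the screen-wide mean plus 3 SD, cut at about 25% in these data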
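Assay system: Uncleavable procaspase-7 mutant enzyme | Input: 2 µM procaspase-7 mutant as dispensed | Timing: 1 h compound preincubation, 2 h substrate cleavage, 25 °C | Repeats: One well per compound | Control set: DMSO wells as 0%, DMSO with 5 µM added PC-7 as 100% | Technique: Epi-absorbance of released pNA at 405 nm, two timepoints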
MPTP block: mitochondrial permeability transition pore inhibitors, primary screen, biochemical, isolated mouse mitochondria, absorbance | Ca2+ swelling absorbance, 30 min | inhibition, % at 10 µM | actives 1.4% (n = 360,000) | AID 602449, 2012;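 active = inhibition of 50% or more, scaled per plate between neutral and stimulator controls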
NR3A LBD binder: binders of NR3A ligand-binding domain, primary screen, biophysical, differential scanning fluorimetry, uHTS | NR3A LBD differential scanning fluorimetry, Tm shift; 0% = protein alone, 100% = glycine-bound protein | Tm shift relative to glycine control, % at 25 µM | actives 2.5% (n = 340,000) | AID 1259313, 2017;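 active = melting temperature shift of at least 10% of the positive control shift, at one fixed dose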
MPTP counter: fluorescence retest of MPTP screen hits in isolated mitochondria, single concentration. shares compounds with MPTP block. membrane potential, Rhodamine 123 fluorescence. inhibition, % at 10 µM. actives 78% (n = 5,000). AID 624504, 2012; in the data active = inhibition above about 22%
MPTP abs DR: mitochondrial permeability transition pore inhibitors, dose response, biochemical, absorbance, uHTS hits | shares compounds with MPTP block | isolated mitochondria swelling | IC50, µM | actives 58% (n = 780) | AID 651561, 2012; in the data active = IC50 below about 20 µM
MPTP counter DR: fluorescent counter-screen in isolated mitochondria, dose response, counter-screen for MPTP inhibitor project, biochemical, fluorescence, uHTS hits | shares compounds with MPTP block | AID 651564, 2012 | isolated mitochondria counterscreen, fluorescence read-out | IC50, µM | actives 49% (n = 780); in the data active = IC50 below about 80 µM
Hits are given with their value; - = inactive; . = no result given.

SMILES	procasp3 activ	aDG glyco act	procasp7 counter	MPTP block	NR3A LBD binder	MPTP counter	others
Cc1onc(-c2ccc(Cl)cc2)c1-c1ccnc(SCC(=O)Nc2cc(Cl)cc(Cl)c2)n1	-	-	-	50	-	51
CCCCOc1ccc(C(=O)OC2CC(C)N(C)CC2C)cc1 (stereo unspecified)	-	-	-	83	-	-	MPTP abs DR=9.7;MPTP counter DR=74
CCN(CC)S(=O)(=O)c1ccc(O)c(C(=O)OCC(=O)NC23CC4CC(CC(C4)C2)C3)c1	-	-	-	83.4	-	80.6
O=[N+]([O-])c1ccc(N2CCN(c3ccccc3)CC2)nc1	-	-	-	-	-	.
NC(=O)N/N=C/c1ccc([N+](=O)[O-])o1	-	-	-	-	-	.
O=C(Nc1ccc(F)c(F)c1)c1cnc(-c2ccccc2)nc1-c1ccccc1	-	-	-	71.6	-	-	MPTP abs DR=-;MPTP counter DR=7.04
O=C1NC[C@H](CCCCN2CCN(CCc3ccccc3)C(=O)C2=O)N(CCC2CCCCC2)C1=O	.	-	.	-	.	.
CC(C)c1cc(C(=O)NNC(=S)NCc2ccco2)c(O)c(C(C)C)c1	-	-	-	85.2	19.4	83.3
O=C(NNc1ccccc1[N+](=O)[O-])Nc1ccc(Cl)c(Cl)c1	-	-	-	101.7	15.3	84.2
O=C(CCN1CCN(c2ccccc2F)CC1)c1ccc(Br)cc1	-	-	-	112	-	-	MPTP abs DR=-;MPTP counter DR=53
CC1CCN(CC(=O)N(C)c2c(N)n(Cc3ccccc3)c(=O)[nH]c2=O)CC1	.	-	.	-	-	.
COC(=O)c1ccccc1OCCOc1ccccc1C(=O)OC	-	-	-	-	-	.
Cc1nc(CSc2nsc(/C=C/N(C)C)c2C#N)cs1	.	-	.	-	-	.
Cc1cccc(Nc2c3c(nc4ccccc24)CCC3)c1	-	-	-	78	-	74
Cc1ccc(Cl)cc1NC(=O)Nc1cccs1	-	-	-	87	20	86
O=C(Cc1ccc(Cl)cc1)Nc1ccc(SC(F)F)cc1	-	-	-	92.0	-	104.5
N#CCCn1nc(-c2ccc(Br)cc2)cc1Nc1ccccc1NC(=O)C(F)(F)F	-	-	-	95.0	-	83.7
Clc1cccc(Nc2nc(-c3ccncc3)nc3ccccc23)c1	-	-	-	69	-	83
Cc1c(Cc2ccccc2)c(=O)n2c([nH]c3ccccc32)c1C#N	-	-	-	84	-	74
CCCCCCCCN1C(=O)[C@H](CC(=O)N2CCCCC2)C[C@@]2(C(=O)OC)CC(C)(C)CC=C12	.	-	.	-	.	.
Cc1ccc(NC(=O)CN(C)C(=O)COC(=O)c2nc3nccc(C)n3n2)cc1	-	-	-	-	-	.
CCOC(=O)c1sc(NC(=O)CCN2CC(C)OC(C)C2)c(C(=O)OCC)c1C (stereo unspecified)	-	.	-	.	.	.
COc1cc(C)ccc1S(=O)(=O)NC(=O)C1(C)CCN1C(=O)COc1ccc(Cl)cc1 (stereo unspecified)	.	-	.	-	.	.
NC(=O)COC(=O)c1cc(=O)[nH]c2ccc(S(=O)(=O)Nc3ccc(F)cc3)cc12	-	-	-	-	-	.
Fc1ccc(Nc2nc(-c3ccncc3)nc3ccccc23)cc1F	-	-	-	71	-	45

Screens as filed in PubChem.
